Reference: ChEMBL document CHEMBL1124445, “Synthesis and pharmacology of a series of 3- and 4-(phosphonoalkyl)pyridine- and -piperidine-2-carboxylic acids. Potent N-methyl-D-aspartate receptor antagonists” (J Med Chem, 1989)

Columns and labels:
[1] = tested on: Mus musculus; test: Ability to protect against NMDA-induced lethality in mice after intraperitoneal administration; type: functional; conditions: ip, read-out: MED
In short: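 Mice received the test drug ip 30 min before NMDA at 200 mg/kg ip; compounds were racemic. Five animals per dose. The endpoint was survival for more than 30 min after the NMDA injection. MED is the dose at which at least three of the five mice survived. The highest dose tested was 160 mg/kg.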

[2] = Percent displacement determined by inhibition of [3H]-CPP binding against N-methyl-D-aspartate glutamate receptor in mice at 10 uM
[3] = Compound was evaluated for the inhibition of the binding of [3H]CPP against NMDA in mice
[4] = Compound was evaluated for the inhibition of the binding of [3H]CPP against N-methyl-D-aspartate glutamate receptor in mice
In short: (§1)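 Racemic compounds tested for displacement of [3H]CPP binding to the NMDA receptor. Affinity reported as IC50 in nM.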

[5] = Percent displacement determined by inhibition of [3H]CPP binding against NMDA receptor in mice at 10 uM
[6] = Compound was evaluated for the inhibition of the binding of [3H]-CPP against NMDA receptor in mice; in short: as §1

Row | Compound | minimal effective dose [1] | Displacement [2] | other results
1 | O=C(O)c1cc(CCCCP(=O)(O)O)ccn1 | > 160 mg/kg | 25% | 
2 | NC(CCCCCP(=O)(O)O)C(=O)O (stereo unspecified) [AP-7] | 160 mg/kg |  | IC50 [3]: 320 nM
3 | O=C(O)c1cc(CCP(=O)(O)O)ccn1 | > 160 mg/kg |  | IC50 [4]: 3500 nM
4 | O=C(O)[C@@H]1C[C@H](CCCP(=O)(O)O)CCN1 | 40 mg/kg |  | IC50 [4]: 120 nM
5 | O=C(O)c1ncccc1CP(=O)(O)O | > 160 mg/kg |  | Displacement [5]: -18%
6 | O=C(O)[C@@H]1C[C@H](CCP(=O)(O)O)CCN1 | > 160 mg/kg |  | IC50 [4]: 6600 nM
7 | O=C(O)c1cc(CP(=O)(O)O)ccn1 | > 160 mg/kg |  | Displacement [5]: 4%
8 | O=C(O)c1ncccc1/C=C/P(=O)(O)O | > 160 mg/kg | 26% | 
9 | O=C(O)[C@H]1NCCC[C@H]1CCP(=O)(O)O | 160 mg/kg |  | IC50 [6]: 1000 nM
10 | O=C(O)c1cc(CCCP(=O)(O)O)ccn1 | > 160 mg/kg | 34% | 
11 | O=C(O)c1ncccc1CCP(=O)(O)O | > 160 mg/kg |  | IC50 [6]: 3500 nM
12 | O=C(O)[C@@H]1C[C@H](CP(=O)(O)O)CCN1 [SELFOTEL] | 10 mg/kg |  | IC50 [6]: 95 nM
13 | O=C(O)[C@H]1NCCC[C@H]1CP(=O)(O)O |  | 19% | 
14 | O=C(O)[C@@H]1C[C@H](CCCCP(=O)(O)O)CCN1 | > 160 mg/kg | 26% | 
15 | O=C(O)c1ncccc1/C=C\P(=O)(O)O | > 160 mg/kg | 20% | 
16 | O=C(O)C1CN(CCCP(=O)(O)O)CCN1 (stereo unspecified) | 2.5 mg/kg |  | IC50 [4]: 72 nM
